One experiment concerns Calf thymus DNA. As to the kind of experiment: Ability to displace ethidium bromide from calf thymus DNA. It is filed as nucleic-acid assay, Bos taurus. A digest of the protocol:
(§1)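 Fluorescence displacement. Ethidium bromide 1.6 μM final in 2 mM HEPES, 10 μM EDTA, 9.4 mM NaCl, pH 7.0, then DNA added at 2 μM final (DNA phosphate): calf thymus DNA, poly(dA-dT)·poly(dA-dT) or poly(dG-dC)·poly(dG-dC). Excitation 546 nm, emission 598 nm. Analogue titrated in aliquots. IC50 is the concentration halving ethidium–DNA fluorescence. Trial-to-trial variability generally <5%.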

The subject of experiment [1] is Nucleic Acid. As to the kind of experiment: Ability to displace ethidium bromide from double stranded synthetic Poly (dA-dT). It is filed as nucleic-acid assay. A digest of the protocol:
as §1

For experiment [2], the system named is HeLa. As to the kind of experiment: Ability to inhibit 50% growth of HeLa cells. It is filed as functional, cell-based. The conditions noted are these: Homo sapiens. The method, boiled down: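 HeLa cells grown 2 days, then counted to set the baseline. Analogues added in complete medium for a further 2 days, then cells counted. Growth increase compared with untreated controls. IC50 is the concentration giving a 50% decrease in growth relative to controls.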

Experiment [3] deals with Nucleic Acid. As to the kind of experiment: Ability to displace ethidium bromide from double stranded synthetic poly (dG-dC). It is filed as nucleic-acid assay. A digest of the protocol:
as §1

Experiment [4] concerns HeLa. As to the kind of experiment: Ability to cause aggregation of purified HeLa cell DNA. The experiment is classed as functional. The conditions noted are these: Homo sapiens. A digest of the protocol:
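HeLa DNA labelled via 3-day culture with 4 μCi [³H]thymidine, then phenol/chloroform extracted. 1.5 μg DNA (~20000 cpm) plus analogue at various concentrations in buffer of 25 mM Tris, 4.5 mM KCl, 3 mM MgCl₂, pH 7.6. Incubated 10 min at 37 °C, then centrifuged 2.5 min and supernatant counted.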

Usually IC50 stands for the concentration that gives 50% inhibition. Lower therefore signals greater potency in that assay.

As for `NCCCCNCCCN` [SPERMIDINE], the IC50 in the experiment on Calf thymus DNA stood at 130 µM; in the experiment with Nucleic Acid [1], 110 µM; with HeLa [2], 100 µM; with Nucleic Acid [3] it was 300 µM; in the experiment with HeLa [4], 1500 µM.
The matching figures for `NCCCNCCCCNCCCN` [SPERMINE]: 4.3 µM, 2.8 µM, 50 µM, 6 µM and 70 µM.

For the origin of these results see ChEMBL document CHEMBL1125175, “Synthesis and DNA-binding properties of polyamine analogues” (J Med Chem, 1991).
